Results as given in ChEMBL document CHEMBL3352527, “Phosphorus-nitrogen compounds. Part 29. Syntheses, crystal structures, spectroscopic and stereogenic properties, electrochemical investigations, antituberculosis, antimicrobial and cytotoxic activities and DNA interactions of ansa-spiro-ansa cyclotetraphosphazenes” (2014).
Active and inactive are the calls of the source. The calls are words filed in the database; no cut-off is given here.

Assays:
Escherichia coli [1] = experiment: Antimicrobial activity against Escherichia coli ATCC 25922 after 18 hrs by agar well diffusion assay; format: functional
How it was run: (§1)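 Bacteria were grown to exponential phase in nutrient broth at 37 °C for 18 h and adjusted to 10^8 cfu/mL against McFarland density. The culture suspension was mixed into the medium and poured into plates with 6.0 mm wells. Each well received 50 of the compound solution in DMSO. Inhibition zone diameter was read in mm; the value is the mean of three experiments.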

Bacillus spizizenii [2] = experiment: Antimicrobial activity against Bacillus subtilis ATCC 6633 after 18 hrs by agar well diffusion assay; format: functional; how it was run: as §1
Bacillus cereus [3] = experiment: Antimicrobial activity against Bacillus cereus NRRL-B-3711 after 18 hrs by agar well diffusion assay; format: functional; how it was run: as §1
Escherichia coli [4] = experiment: Binding affinity to Escherichia coli pBR322 plasmid DNA assessed as retardation of electrophoretic migration of supercoiled form I DNA at 312 to 5000 uM after 24 hrs by agarose gel electrophoresis
How it was run: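 pBR322 plasmid DNA was incubated with the compounds at 37 °C for 24 h in the dark. Mixtures were run on a 1% agarose gel in TAE buffer (pH 8.0) for 3 h at 60 V. Mobility of supercoiled form I and nicked form II DNA was compared with untreated plasmid.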

MCF7 = experiment: Cytotoxicity against human MCF7 cells assessed as reduction in cell viability at 1 mg/ml after 24 hrs by MTT assay; format: functional
How it was run: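 Cells were exposed to compounds for 24 h, then to MTT for 4 h. Formazan was dissolved in DMSO and absorbance read at 540 nm. Relative viability (%) was determined, with cisplatin as positive control.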

Bacillus spizizenii [5] = experiment: Antimicrobial activity against Bacillus subtilis ATCC 6633 at 2500 uM after 18 hrs by agar well diffusion assay; format: functional; conditions: ATCC 6633, 18 h, read-out: DIZ; how it was run: as §1
Escherichia coli [6] = experiment: Antimicrobial activity against Escherichia coli ATCC 35218 at 10 ug after 18 hrs by agar well diffusion assay; format: functional, organism-based
Bacillus spizizenii [7] = experiment: Antimicrobial activity against Bacillus subtilis ATCC 6633 at 10 ug after 18 hrs by agar well diffusion assay; format: functional; conditions: ATCC 6633, 18 h, read-out: DIZ
How it was run: (§2)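 Agar-well diffusion with ampicillin and chloramphenicol as reference antibacterials. Bacteria were grown to exponential phase in nutrient broth at 37 °C for 18 h and adjusted to 10^8 cfu/mL against McFarland density. The suspension was mixed into medium and poured into plates, and 6.0 mm wells were cut. After incubation, inhibition zone diameter was read in mm. Values are the mean of three experiments.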

Staphylococcus aureus [8] = experiment: Antimicrobial activity against Staphylococcus aureus ATCC 25923 at 10 ug after 18 hrs by agar well diffusion assay; format: functional; conditions: ATCC 25923, 18 h, read-out: DIZ; how it was run: as §2
Escherichia coli [9] = experiment: Antimicrobial activity against Escherichia coli ATCC 25922 at 10 ug after 18 hrs by agar well diffusion assay; format: functional; conditions: ATCC 25922, 18 h, read-out: DIZ; how it was run: as §2
Bacillus cereus [10] = experiment: Antimicrobial activity against Bacillus cereus NRRL-B-3711 at 10 ug after 18 hrs by agar well diffusion assay; format: functional; conditions: NRRL-B-3711, 18 h, read-out: DIZ; how it was run: as §2
Pseudomonas aeruginosa [11] = experiment: Antimicrobial activity against Pseudomonas aeruginosa ATCC 27853 at 10 ug after 18 hrs by agar well diffusion assay; format: functional; conditions: ATCC 27853, 18 h, read-out: DIZ; how it was run: as §2
Escherichia coli [12] = experiment: Antimicrobial activity against Escherichia coli ATCC 25922 at 30 ug after 18 hrs by agar well diffusion assay; format: functional; conditions: ATCC 25922, 18 h, read-out: DIZ; how it was run: as §2
Pseudomonas aeruginosa [13] = experiment: Antimicrobial activity against Pseudomonas aeruginosa ATCC 27853 at 30 ug after 18 hrs by agar well diffusion assay; format: functional; conditions: ATCC 27853, 18 h, read-out: DIZ; how it was run: as §2
Bacillus spizizenii [14] = experiment: Antimicrobial activity against Bacillus subtilis ATCC 6633 at 30 ug after 18 hrs by agar well diffusion assay; format: functional; conditions: ATCC 6633, 18 h, read-out: DIZ; how it was run: as §2
Staphylococcus aureus [15] = experiment: Antimicrobial activity against Staphylococcus aureus ATCC 25923 at 30 ug after 18 hrs by agar well diffusion assay; format: functional; conditions: ATCC 25923, 18 h, read-out: DIZ; how it was run: as §2
Escherichia coli [16] = experiment: Antimicrobial activity against Escherichia coli ATCC 35218 at 30 ug after 18 hrs by agar well diffusion assay; format: functional; conditions: ATCC 35218, 18 h, read-out: DIZ; how it was run: as §2
Bacillus cereus [17] = experiment: Antimicrobial activity against Bacillus cereus NRRL-B-3711 at 30 ug after 18 hrs by agar well diffusion assay; format: functional; conditions: NRRL-B-3711, 18 h, read-out: DIZ; how it was run: as §2
Candida albicans = experiment: Antimicrobial activity against Candida albicans ATCC 10231 at 50 ug after 18 hrs by agar well diffusion assay; format: functional; conditions: ATCC 10231, 18 h, read-out: DIZ
Candida tropicalis = experiment: Antimicrobial activity against Candida tropicalis ATCC 13803 at 50 ug after 18 hrs by agar well diffusion assay; format: functional; conditions: ATCC 13803, 18 h, read-out: DIZ

C1CC2(CCN1)OCCO2
diameter of the inhibition zone (DIZ) (Escherichia coli [1]): 11 mm
diameter of the inhibition zone (DIZ) (Bacillus spizizenii [2]): 12 mm
diameter of the inhibition zone (DIZ) (Bacillus cereus [3]): 13 mm

[K+].[K+].[O-]c1ccccc1CNCCCNCc1ccccc1[O-]
diameter of the inhibition zone (DIZ) (Escherichia coli [1]): 10.3 mm
diameter of the inhibition zone (DIZ) (Bacillus cereus [3]): 11 mm

Cl[P@@]12=NP34=N[P@](Cl)(=NP(N5CCCCC5)(N5CCCCC5)=N1)Oc1ccccc1CN3CCN4Cc1ccccc1O2 (mixture of isomers)
Activity (Escherichia coli [4]): Active
Activity (MCF7): 40%

Cl[P@@]12=NP34=N[P@](Cl)(=NP(N5CCC6(CC5)OCCO6)(N5CCC6(CC5)OCCO6)=N1)Oc1ccccc1CN3CCCN4Cc1ccccc1O2 (mixture of isomers)
Activity (MCF7): inactive

ClP12=NP34=N[P@](Cl)(=NP(N5CCCCC5)(N5CCCCC5)=N1)Oc1ccccc1CN3CCCN4Cc1ccccc1O2 (single isomer, unassigned)
Activity (Escherichia coli [4]): Active
zone of inhibition at 2500 µM (Bacillus spizizenii [5]): 9 mm
Activity (MCF7): 40%

ClP12=NP34=NP(Cl)(=NP(N5CCC6(CC5)OCCO6)(N5CCC6(CC5)OCCO6)=N1)Oc1ccccc1CN3CCCN4Cc1ccccc1O2 (single isomer, unassigned)
zone of inhibition at 2500 µM (Bacillus spizizenii [5]): 7 mm
Activity (MCF7): inactive

ClP12=NP(N3CCC4(CC3)OCCO4)(N3CCC4(CC3)OCCO4)=N[P@@]3(Cl)=N[P@]4(=N1)N(CCN4Cc1ccccc1O3)Cc1ccccc1O2 (single isomer, unassigned)
Activity (MCF7): inactive

ClP12=NP34=N[P@](Cl)(=NP(N5CCC6(CC5)OCCO6)(N5CCC6(CC5)OCCO6)=N1)Oc1ccccc1CN3CCN4Cc1ccccc1O2 (single isomer, unassigned)
Activity (MCF7): inactive

CC1(C)S[C@@H]2[C@H](NC(=O)[C@H](N)c3ccccc3)C(=O)N2[C@H]1C(=O)O [AMPICILLIN]
diameter of the inhibition zone (DIZ) (Escherichia coli [6]): inactive
zone of inhibition at 10 µg/disc (Bacillus spizizenii [7]): 30.3 mm
zone of inhibition at 10 µg/disc (Staphylococcus aureus [8]): 35 mm
zone of inhibition at 10 µg/disc (Escherichia coli [9]): 20.3 mm
zone of inhibition at 10 µg/disc (Bacillus cereus [10]): 10 mm
zone of inhibition at 10 µg/disc (Pseudomonas aeruginosa [11]): 28 mm

O=C(N[C@H](CO)[C@H](O)c1ccc([N+](=O)[O-])cc1)C(Cl)Cl [CHLORAMPHENICOL]
zone of inhibition at 30 µg/disc (Escherichia coli [12]): 26.6 mm
zone of inhibition at 30 µg/disc (Pseudomonas aeruginosa [13]): 21.9 mm
zone of inhibition at 30 µg/disc (Bacillus spizizenii [14]): 31 mm
zone of inhibition at 30 µg/disc (Staphylococcus aureus [15]): 29.6 mm
zone of inhibition at 30 µg/disc (Escherichia coli [16]): 10.5 mm
zone of inhibition at 30 µg/disc (Bacillus cereus [17]): 23.4 mm

CC(=O)N1CCN(c2ccc(OCC3COC(Cn4ccnc4)(c4ccc(Cl)cc4Cl)O3)cc2)CC1 (stereo unspecified) [KETOCONAZOLE]
zone of inhibition at 50 µg/disc (Candida albicans): 30 mm
zone of inhibition at 50 µg/disc (Candida tropicalis): 29 mm

C1CCNCC1 [PIPERIDINE]
diameter of the inhibition zone (DIZ) (Escherichia coli [1]): 11 mm
diameter of the inhibition zone (DIZ) (Bacillus cereus [3]): 13 mm
